# Screening data from PubChem.
# PABP FP inh: blocks human PABP binding to poly(A) RNA. P11940. fluorescence polarization. inhibition, % at 35 µM. 1% of 290,000 active;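 also: calls also rest on retests at 20 µM and on dose response follow-up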
# MT1-MMP act inh: inhibitors of human MT1-MMP activation; GFP/RFP ratio change, % at 20 µM; HT1080 RFP-PRO-GFP cells, GFP/RFP ratio fluorescence, overnight; percent of plate control window, DMSO zero; P50281; AID 651647; 0.061% of 360,000 active;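 active = GFP/RFP ratio change of at least 30% with cell ATP level not reduced by more than half and red fluorescence within 50% of control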
#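 Assay system: RFP-PRO-GFP reporter HT1080 cells; read-out basis: GFP/RFP fluorescence ratio; benchmarks: DMSO wells and RFP-L50D-GFP cells; doses: 20 µM single dose, 1% DMSO; schedule: overnight cell settling, then overnight compound exposure, 37 °C, 5% CO2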
# eIF4H inh: inhibitors of RNA binding by human eIF4H | eIF4H fluorescence polarization binding assay | 0.94% of 290,000 active | inhibition, % at 35 µM | Q15056 | AID 2012;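 also: calls also rest on retests at 20 µM and on dose response follow-up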
# SKN-1 inh: C. elegans SKN-1 inhibition | 0.49% of 360,000 active | inhibition, % at 21.8 µM | C. elegans VP596 Pgst-4::GFP/RFP ratio, acrylamide-induced, 24 h;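 active = interference check ratio from 0.5 to 1.5 plus GFP to RFP signal ratio inhibition reaching or exceeding a fixed threshold, cut at about 30% in these data, passing the limit was not always enough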
# MLLE-PAM2 inh: blocks PAM2 peptide binding to the PABP1 MLLE domain | 0.36% of 360,000 active | P11940 | inhibition, % at 20 µM | AID 588489 | GST-MLLE / FITC-PAM2 fluorescence polarization; in the data active = inhibition above about 35%, passing the limit was not always enough;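 also: plate controls were DMSO wells with GST-MLLE for no effect and wells lacking GST-MLLE protein for full effect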
# The depositor's hits bear a star; u = inconclusive; x = not tested or not shown; + = active, no number. Rows were chosen to be rich in hits. Some 1.7% of all compounds tested hit in one or more screens of this group. Unless noted, no rule for the calls is given here.
SMILES,PABP FP inh,MT1-MMP act inh,eIF4H inh,SKN-1 inh,MLLE-PAM2 inh
CN1CCCN(Cc2ccccc2Br)CC1,2,-4,-2,9,-5
Clc1ccc(CNCCCSc2ncccn2)cc1,4,-5,-1,3,14
C=CCN1C(=O)CSC1=Nc1ccc(C(=O)O)cc1,10,-1,-1,8,-15
Cc1ccc(C=Cc2ccccn2)cc1,x,3,x,43*,-10
Cc1csc(NC(=O)CS(=O)(=O)c2ccccc2)n1,64*,-2,83*,-5,-11
O=C(NCCS(=O)(=O)N1CCN(c2ccccc2)CC1)c1ccc(Br)o1,x,x,x,20,2
C=CCNC(=O)COC(=O)c1c2c(nc3ccccc13)CCC2,36*,-6,59*,-11,-8
COc1ccc(C)cc1-n1nnnc1SCC(=O)NC(=O)NCc1ccco1,31,-3,72*,-2,-42
CCOC(=O)c1c(-c2ccc(-c3ccccc3)cc2)csc1NC(=O)C1C2CCC(O2)C1C(=O)O (stereo not given),1,5,u,-1,28
O=C(/C=C/Nc1ccc(F)c(F)c1)c1cccs1,-3,-5,-2,44*,-12
O=C1NCCN(Cc2ccc(Cl)c(F)c2)C1CC(=O)N1CCc2ccccc2C1 (stereo not given),20,-7,54*,2,25
CC(NCc1ccccc1)C1COc2ccccc2O1 (stereo not given),12,1,-8,-4,-9
CCOc1ccc(N=C/C=C/c2ccccc2)c(O)c1,119*,7,u,12,-8
O=C(NC(=S)NC1CCCCC1)c1ccc(F)cc1,7,0,-4,17,16
Nc1nnc(CC(=O)N/N=C/c2cccc([N+](=O)[O-])c2)s1,6,2,4,-10,-17
Cc1cc(C)n(-c2n[nH]c(=O)c3ccccc23)n1,-4,-1,2,-7,8
N#C/C(=C(/O)c1ccc(-c2cccc([N+](=O)[O-])c2)o1)c1nc2ccccc2s1,+,-4,69*,2,-20
COc1cc(/C=C/C(=O)Nc2nnc(C(C)(C)C)s2)cc(OC)c1OC,-6,8,-13,9,41*
CN(CCC1CCOCC1)C(=O)C1CCC(=O)N(CCc2ccccc2)C1 (stereo not given),-15,-1,-12,10,6
COc1ccccc1NC(=O)Nc1nc(CC(=O)N2CCN(c3ccc(F)cc3)CC2)cs1,x,0,x,-3,-10
COc1ccc(-c2cn(CCCOCc3ccccc3)nn2)cc1,-3,6,4,8,5
CC(=O)c1ccc(S(=O)(=O)N2Cc3ccccc3CC2C(=O)O)cc1 (stereo not given),57*,-1,99*,-1,1
C[C@]12c3[nH]c4ccccc4c3CCN1C(=O)C(CC(=O)NCCc1ccccn1)C[C@@H]2C(=O)N1CCOCC1 (stereo not given in full),x,0,x,-2,2
Nc1ccc(/C=C/C(=O)c2cccs2)cc1,32,-7,65*,19,-113
Clc1ccc(CSc2ncn(-c3ccccc3)n2)cc1,-4,-4,4,77*,36
SMILES,PABP FP inh,MT1-MMP act inh,eIF4H inh,SKN-1 inh,MLLE-PAM2 inh
Cc1ccc(NC(=O)CNC(=O)c2ccc(OC(F)F)cc2)cc1S(=O)(=O)N1CCCCCC1,x,2,x,-4,15
COc1cccc(CC(=O)Nc2cc(S(=O)(=O)N3CCOCC3)ccc2OC)c1,x,-4,x,12,-2
COc1ccc(OC)c(S(=O)(=O)N2CCN(c3ccccn3)CC2)c1,2,0,11,8,3
Cc1c(NC(=O)NCCN2C(=O)C3C4C=CC(C4)C3C2=O)c(=O)n(-c2ccccc2)n1C (stereo not given),5,-1,-12,13,5
Cc1cccc(NC(=O)c2ccc3c(c2)C(=O)N(c2ccccc2C)C3=O)n1,x,-2,x,43*,-4
CCN(CC)S(=O)(=O)c1ccc(=O)n(CC(=O)N2Cc3ccccc3CC2C(N)=O)c1 (stereo not given),x,3,x,-2,10
O=C(Nc1ccc2oc(-c3cccnc3)nc2c1)c1ccc(Br)o1,-10,0,15,35*,2
CCCC(=O)Nc1cccc2c1CCCC2,-6,1,0,1,-3
COc1cc2c(c(OCC(=O)NC(C)C)c1)C(=O)O[C@@H](C)CCCC(=O)CCCCC2,30,-6,70,12,52*
